A selection: hits, their analogues and other compounds. The true share with any hit is near 2.1%.
MLL AF4-AF9 inh – inhibitors of human MLL-AF4/AF9 interaction | P42568 | AlphaScreen, biotin-AF4 peptide binding to FLAG-AF9 | inhibition, % at 10 µM | 0.47% of 350,000 active;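 active = every replicate reaching a set inhibition limit, whatever the replicate mean, cut at about 25% in these data; inconclusive = mean inhibition reaches that limit but some replicates miss it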;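 also: 0% = plate neutral control median and 100% = total signal loss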
Target sequence (P42568 whole entry, looked up): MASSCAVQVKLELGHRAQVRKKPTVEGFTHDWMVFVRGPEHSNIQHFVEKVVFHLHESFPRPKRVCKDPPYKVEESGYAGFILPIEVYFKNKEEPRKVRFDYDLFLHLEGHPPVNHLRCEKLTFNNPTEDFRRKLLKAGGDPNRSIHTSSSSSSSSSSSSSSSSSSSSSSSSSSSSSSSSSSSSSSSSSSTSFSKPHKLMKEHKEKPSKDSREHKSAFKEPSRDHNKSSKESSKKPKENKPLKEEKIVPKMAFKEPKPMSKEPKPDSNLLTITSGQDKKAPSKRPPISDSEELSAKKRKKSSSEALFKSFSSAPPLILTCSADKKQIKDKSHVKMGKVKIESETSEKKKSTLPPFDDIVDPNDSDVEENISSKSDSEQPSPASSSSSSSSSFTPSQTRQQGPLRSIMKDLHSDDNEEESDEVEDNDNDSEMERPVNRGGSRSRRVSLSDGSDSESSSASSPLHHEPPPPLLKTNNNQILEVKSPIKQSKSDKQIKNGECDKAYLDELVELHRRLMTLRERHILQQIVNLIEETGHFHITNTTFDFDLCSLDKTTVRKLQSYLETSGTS
PAX8 inh HTS – inhibitors of PAX8 transcriptional activity in RMG-I cells. 1.2% of 360,000 active. RMG-I TPO-luciferase reporter, SteadyGlo, 24 h. inhibition, % at 12.6 µM;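 active = mean replicate inhibition at least 60% with every replicate also reaching 60%; inconclusive = only one of the two criteria is met; inactive = mean below 60% and not all replicates reaching 60%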;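 also: luciferase light reporting Pax8 driven TPO promoter activity; plate controls were median of neutral control wells for no effect and mitoxantrone controls for full effect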
Xi reactivation – X-chromosome reactivation activator | 0.055% of 360,000 active | AID 743238 | activation, % at 7.58 µM | XiGFP mouse fibroblasts, % GFP-positive cells imaging, 3 d; cells co-treated with 5-aza-dC sensitizer; scaled so ellipticine positive control = 100%;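 active = mean normalized replicate activation at least 10% and every replicate at or above 10%; inconclusive = only one of the two criteria met; inactive = mean below 10% and not all replicates reach 10%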;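 also: 0% = median of on-plate neutral control wells and 100% = ellipticine 6 µM median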
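material = 68-5-11 XiGFP fibroblast line | medium = DMEM plus 5-aza-dC sensitizer | schedule = 3 days compound exposure | benchmarks = positive control ellipticine, 6 µM final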
INS-1E GSIS act – GLuc luminescence reporter in INS-1E cells, primary screen for activators of glucose-dependent secretion of insulin; INS-1E GLuc reporter insulin secretion, 2-3 h; activation, % at 16.6 µM; 0.61% of 370,000 active; AID 743287;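 active = lowest replicate activation of at least 40%, so every replicate reaches that level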;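 also: 0% = median of neutral control wells and 100% = median of IBMX positive control wells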
EWS-Fli inh – EWS/Fli transcriptional activity inhibition. A673 NR0B1-luciferase reporter, viability-normalised. inhibition, % at 12.6 µM. 0.67% of 350,000 active;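 active = mean inhibition of at least 50% after viability correction, with every replicate also passing that limit; inconclusive = mean reaches 50% but only one of two replicates passes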;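 also: firefly luciferase signal divided by Alamar Blue viability fluorescence both relative to DMSO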
PGC1a acetyl inh – PGC1a acetylation modulation, inhibitor mode | 0.17% of 350,000 active | inhibition, % at 15.6 µM | U2OS PGC1a acetylation, AlphaScreen anti-acetyl-lysine; with virally co-expressed GCN5 acetyltransferase | AID 651687;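 active = every replicate shows inhibition of at least 40%; inconclusive = mean inhibition at least 40% but some replicate below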;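 also: 0% = neutral control wells and 100% = positive control wells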
COX5a expr inh – inhibitors of PGC-1a target COX5a expression in C2C12 myotubes; C2C12 myotubes PGC-1a adenovirus, COX5a qPCR; shares compounds with PGC1a acetyl inh; 45 tested, under 10 active; AID 743461; maximal activity, %;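 active = fitted dose curve reaching 40% activity at or below the highest valid dose tested; inconclusive = flat fit between 30% and 70%, or an unusable fit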
AID743468 – change in PGC-1a target gene PDK4 expression, dose response, C2C12 myotubes, RT-qPCR, cherry-pick; shares compounds with PGC1a acetyl inh; PGC-1a adenovirus, PDK4 mRNA qPCR; PDK4 expression increase, % at 19.5 µM; 45 tested, under 10 active;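 active = fitted curve reaching a 40% PDK4 expression rise at or below the top valid tested dose; inconclusive = no clear call, values can overlap the other calls; inactive = the rest, including shifts the wrong way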
AlphaScreen intf – AlphaScreen signal interference counter-screen hit; signal luminescence; shares compounds with MLL AF4-AF9 inh; AID 720494; AC50, µM (titrated, usually from 12 µM), for inactives: top-dose activity change, negative = inhibition; 45% of 530 active; cut-off not given, nearly all actives have AC50 up to about 14 µM
Active calls of the source: *; ? = inconclusive; . = no result given; ! = not confirmed by another sample.

SMILES	MLL AF4-AF9 inh	PAX8 inh HTS	Xi reactivation	INS-1E GSIS act	EWS-Fli inh	PGC1a acetyl inh	AlphaScreen intf	others
C[C@@H]1CN([C@@H](C)CO)C(=O)c2cccc(NC(=O)Nc3ccc4c(c3)OCO4)c2O[C@H]1CN(C)C(=O)Nc1ccc(F)cc1	.	-18	0	-15	4	-4	.
C[C@H]1CN([C@@H](C)CO)C(=O)Cc2cc(NC(=O)CCN3CCOCC3)ccc2O[C@@H]1CN(C)Cc1ccc(Cl)c(Cl)c1	2	3	0	-16	-7	-3	.
C[C@H](CO)N1C[C@H](C)[C@@H](CN(C)C(=O)Nc2ccc3c(c2)OCO3)Oc2c(NC(=O)NC3CCCCC3)cccc2C1=O	.	.	0	-17	.	.	.
CN(C)c1ccc(C(CN)c2c[nH]c3ccccc23)cc1 (centres undefined)	30*	-3	0	-5	-2	.	-33%
COc1ccc2c3c(n(C)c2c1)[C@H](CO)N(C(=O)NC1CCCC1)CC31CCN(C(C)=O)CC1	-1	.	0	2	-7	0	.
Cc1cc(N=Nc2ccc(Cl)cc2)cc(CN2CCOCC2)c1O	30*	-9	0	.	0	.	-34%
CCOc1cc(CNC2CCCC2)cc(Cl)c1OCc1ccc(F)cc1	.	.	.	.	.	78*	.	COX5a expr inh=-27;AID743468=-9
Cc1noc(C)c1S(=O)(=O)Nc1ccc2c(c1)C(=O)N([C@H](C)CO)C[C@H](C)[C@H](CN(C)CC1CC1)OCCCC[C@H](C)O2	.	8	0	7	-23	-6	.
C[C@H]1CN([C@@H](C)CO)S(=O)(=O)c2ccc(-c3ccccc3)cc2O[C@@H]1CN(C)Cc1cccc(F)c1	0	.	-1	9	31	48*	.	COX5a expr inh=-51;AID743468=-20
CCN(CC)c1ccc(CN2CCC(C(=O)NCc3ccc(C)cc3)CC2)cc1	?	23	0	-6	22	-12	-35%
CC1(C)CNc2cc(N)ccc2S1	63*	19	0	-8	-22	.	2.3µM*
C[C@@H]1CN([C@@H](C)CO)C(=O)c2cc(NS(=O)(=O)c3cccs3)ccc2O[C@@H](C)CCCCO[C@H]1CN(C)Cc1ccccc1	2	-3	0	26	28	-9	.
CO[C@@H]1CC[C@H]2CCOc3ccc(C#N)cc3C(=O)N(C)C[C@@H](C)C(=O)N(C)C[C@@H]1O2	-1	1	0	3	4	.	.
CC(C)C[C@H]1CN([C@@H](Cc2ccc(O)cc2)CN2CCC[C@@H]2CN2C(=S)NC[C@@H]2Cc2ccccc2)C(=S)N1CC1CCCCCC1	-53	28	0	-8	1	-15	.
Cc1ccc(S(=O)(=O)Nc2ccc3c(c2)C(=O)N([C@H](C)CO)C[C@@H](C)[C@@H](CN(C)Cc2ccc(Cl)c(Cl)c2)OCCCC[C@H](C)O3)cc1	-1	55	1	-21	3	13	.
O=C(Cc1cccnc1)N[C@@H]1CC[C@@H](CCn2cc(-c3ccccc3F)nn2)O[C@H]1CO	-6	-3	0	2	5	4	.
COc1ccc(OC)c(C2=NOC(C(=O)Nc3c(C)n(C)n(-c4ccccc4)c3=O)C2)c1 (centres undefined)	-8	3	0	3	1	-2	5%
CN1CCN(C(c2ccc(Cl)cc2)c2cc(Cl)c3cccnc3c2O)CC1 (centres undefined)	85*	54	0	-30	.	.	2.2µM*
COc1ccc(CN(CCN2CCOCC2)C(=O)c2c(F)cccc2F)cc1OC	-50	.	.	31	-2	0	.
O=C(C[C@H]1CC[C@@H](NC(=O)c2ccccc2)[C@H](CO)O1)Nc1ccc(-c2ccccc2)cc1	-2	7	0	-5	-7	44*	.	COX5a expr inh=-29;AID743468=-29
Oc1c(C(c2ccccn2)N2CCCCC2)cc(Cl)c2cccnc12 (centres undefined)	58*	77*	.	-10	37	3	8.7µM*
COc1ccccc1C#Cc1ccc2c(c1)O[C@@H](CN(C)Cc1cccnc1)[C@H](C)CN([C@H](C)CO)S2(=O)=O	5	84*	.	.	20	43*	.	COX5a expr inh=11;AID743468=?
O=C(Nc1ccc(C(F)(F)F)cc1)N1C[C@@H]2N[C@H](C1)C2c1ccc(-c2ccccc2)cc1 (some centres undefined)	0	108*	0	755*!	-9	?	.	COX5a expr inh=-43;AID743468=-24
CO[C@H]1CN(C)C(=O)c2cc(NC(C)=O)ccc2OC[C@H](C)N(C(=O)C2CCCCC2)C[C@@H]1C	0	-7	0	12	-7	0	.
CCc1cnc(N2[C@H](C#N)[C@H](c3ccc(C#Cc4ccccc4F)cc3)[C@@H]2CO)s1	-1	-8	0	-18	-22	-15	.
SMILES	MLL AF4-AF9 inh	PAX8 inh HTS	Xi reactivation	INS-1E GSIS act	EWS-Fli inh	PGC1a acetyl inh	AlphaScreen intf	others
CN(C)c1ccc(/C=C2/C[N+](C)(C)C/C(=C/c3ccc(N(C)C)cc3)C2=O)cc1	56*	.	0	4	-10	2	5.8µM*
Nc1ccccc1NC1CCCCC1	33*	-6	0	-6	5	.	10µM*
C[C@H]1CCCCO[C@H](CN(C)C(=O)Cc2ccccc2)[C@@H](C)CN([C@@H](C)CO)C(=O)c2cc(NC(=O)C3CCCCC3)ccc2O1	.	-19	0	-14	0	-14	.
CC[C@H](C)[C@H](NC(=O)c1ccc(Cl)cc1)C(=O)OCC(=O)c1ccc2c(c1)NC(=O)CO2	.	-9	.	.	.	?	.	COX5a expr inh=-16;AID743468=5
C[C@H]1CN(C)C(=O)c2cccc(N)c2O[C@H]1CN(C)C(=O)OC(C)(C)C	.	.	0	-5	.	.	.
COCCNC(=O)[C@@H]1[C@@H](CO)[C@@H]2Cn3c(cccc3=O)[C@@H]2N1Cc1ccccc1OC	.	.	0	8	7	-1	.
Cc1cccc(NC(=O)CNC(=O)Cn2ncc(Cl)c(Cl)c2=O)c1C	.	.	.	.	.	?	.	COX5a expr inh=-39;AID743468=26
CS(=O)c1nc(-c2ccc(Br)cc2)cc(-c2ccccc2)c1C#N (centres undefined)	2	.	.	-2	16	91*	.	COX5a expr inh=-38;AID743468=11
Nc1ncnc(NCc2ccc(F)cc2)c1[N+](=O)[O-]	-2	-19	0	8	-2	50*	.	COX5a expr inh=-25;AID743468=32
CO[C@@H]1CN(C)C(=O)c2ccc(NC(=O)C3CCCC3)cc2OC[C@H](C)N(CC2CC2)C[C@H]1C	-1	1	0	11	3	2	.
O=S(=O)(N[C@@H]1CC[C@@H](CCn2cc(-c3cccc(F)c3)nn2)O[C@@H]1CO)c1ccc(Cl)cc1	-1	-5	0	-8	0	-5	.

Screens (PubChem BioAssay)
